{
  "source": "paper PMC7693064",
  "about": "(American Journal of Hematology, 2020)",
  "key": {"classical pathway": {"tested_on": "classical pathway", "assay": "CH50 assay, hemolytic activity of the classical pathway, PHAROAH", "assay_type": "in vivo, human", "settings": "six subjects, first year of treatment, with eculizumab", "how_it_was_run": "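Results were reported in complement activity enzyme units or U/mL, as the laboratory changed units during the study. Each value was judged against the reference range in use at that time point. Individual subject data were plotted over time.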"}, "subjects with PNH [1]": {"tested_on": "subjects with PNH", "assay": "Packed RBC transfusions, PHAROAH", "assay_type": "in vivo, human", "how_it_was_run": "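Packed RBC transfusions given to each cohort 4 subject were recorded throughout the study. […] Pegcetacoplan was given at 270 mg/d SC, and dosing could be increased with Sponsor approval.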"}, "PNH RBCs": {"tested_on": "PNH RBCs", "assay_type": "in vivo, human", "how_it_was_run": "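Whole-blood flow cytometry. RBCs were gated with FITC anti-human glycophorin A, and CD59 was detected with PE anti-CD59 to classify type II (partial) and type III (complete) deficient cells. C3 deposition was detected with biotinylated anti-human C3d plus streptavidin-APC. Matched mouse IgG isotype controls were included.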"}, "C3": {"target": "C3 (Homo sapiens, UniProt P01024)", "sequence (P01024 23-1663)": "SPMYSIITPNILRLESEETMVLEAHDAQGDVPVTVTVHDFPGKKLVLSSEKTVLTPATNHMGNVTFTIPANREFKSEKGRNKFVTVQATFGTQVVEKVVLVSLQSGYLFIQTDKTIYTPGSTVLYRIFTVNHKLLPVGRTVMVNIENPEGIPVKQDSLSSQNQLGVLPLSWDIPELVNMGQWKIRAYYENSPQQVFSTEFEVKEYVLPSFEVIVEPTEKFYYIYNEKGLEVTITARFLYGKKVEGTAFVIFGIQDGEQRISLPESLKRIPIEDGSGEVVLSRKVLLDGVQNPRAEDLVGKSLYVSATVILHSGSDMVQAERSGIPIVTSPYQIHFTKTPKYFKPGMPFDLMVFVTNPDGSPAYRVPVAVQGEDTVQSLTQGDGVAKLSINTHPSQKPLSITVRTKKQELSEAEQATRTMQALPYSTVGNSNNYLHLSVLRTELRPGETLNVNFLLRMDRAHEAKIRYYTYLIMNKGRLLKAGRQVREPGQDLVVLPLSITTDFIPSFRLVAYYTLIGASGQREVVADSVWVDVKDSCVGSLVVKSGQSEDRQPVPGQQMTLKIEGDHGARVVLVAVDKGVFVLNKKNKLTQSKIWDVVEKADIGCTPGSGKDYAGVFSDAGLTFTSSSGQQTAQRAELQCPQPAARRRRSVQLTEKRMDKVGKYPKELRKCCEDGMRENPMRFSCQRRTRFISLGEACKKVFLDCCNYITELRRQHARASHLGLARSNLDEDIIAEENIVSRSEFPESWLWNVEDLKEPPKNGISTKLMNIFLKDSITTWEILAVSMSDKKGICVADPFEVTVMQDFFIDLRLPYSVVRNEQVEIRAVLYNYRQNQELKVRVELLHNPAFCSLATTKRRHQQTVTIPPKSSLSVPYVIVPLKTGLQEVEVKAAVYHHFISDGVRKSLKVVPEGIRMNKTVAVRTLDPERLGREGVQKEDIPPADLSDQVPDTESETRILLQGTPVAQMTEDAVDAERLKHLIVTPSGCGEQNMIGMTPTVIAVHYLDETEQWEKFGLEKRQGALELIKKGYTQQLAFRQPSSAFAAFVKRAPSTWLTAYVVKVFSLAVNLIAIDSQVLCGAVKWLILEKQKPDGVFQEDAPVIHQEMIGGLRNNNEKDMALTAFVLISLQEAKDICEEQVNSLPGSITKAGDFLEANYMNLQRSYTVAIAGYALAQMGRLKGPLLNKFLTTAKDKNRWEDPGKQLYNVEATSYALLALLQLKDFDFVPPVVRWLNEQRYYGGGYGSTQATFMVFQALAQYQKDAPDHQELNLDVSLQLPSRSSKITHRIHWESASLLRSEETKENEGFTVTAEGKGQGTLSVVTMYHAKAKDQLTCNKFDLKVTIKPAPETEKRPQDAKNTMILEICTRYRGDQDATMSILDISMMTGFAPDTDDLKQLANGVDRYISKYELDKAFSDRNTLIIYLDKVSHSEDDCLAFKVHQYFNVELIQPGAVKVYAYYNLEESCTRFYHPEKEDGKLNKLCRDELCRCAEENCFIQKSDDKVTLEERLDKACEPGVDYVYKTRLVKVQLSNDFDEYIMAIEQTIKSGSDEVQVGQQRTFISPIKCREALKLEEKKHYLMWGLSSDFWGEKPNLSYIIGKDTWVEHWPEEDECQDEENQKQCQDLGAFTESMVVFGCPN", "assay": "Serum C3 levels, PHAROAH", "assay_type": "in vivo", "how_it_was_run": "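Values were judged against the reference range in use at each time point. For one subject, pegcetacoplan dosing was suspended between days 29 and 56 and resumed at 180 mg/d on day 57. Individual data were plotted over time.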"}, "alternative pathway": {"tested_on": "alternative pathway", "assay": "AH50 assay, hemolytic activity of the alternative pathway, PHAROAH", "assay_type": "in vivo, human"}, "[2]": {"assay": "Pegcetacoplan serum concentrations", "assay_type": "in vivo, human", "settings": "single-dose phase, SC 25 or 50 mg (cohorts 1 and 2)"}, "subjects with PNH [3]": {"tested_on": "subjects with PNH", "assay": "Hemolytic markers", "assay_type": "in vivo, human"}, "[4]": {"settings": "subject 12, day 421, after initial attempt to discontinue eculizumab with no increase in pegcetacoplan dosing"}},
  "data": [
    {"substance": "pegcetacoplan", "values": [
      {"measurement": "Effect on CH50", "setting": "classical pathway", "result": "No significant effect"},
      {"measurement": "Transfusion avoidance", "setting": "subjects with PNH [1]; four subjects who completed the study", "result": "achieved in all four subjects"},
      {"measurement": "Packed RBC transfusions received during the study", "setting": "subjects with PNH [1]; subject 9, seven given before steady state or after pegcetacoplan was suspended", "result": "nine"},
      {"measurement": "Deposition of C3 fragments on the surface of type II and III RBCs", "setting": "PNH RBCs; all subjects in cohort 4", "result": "decrease"},
      {"measurement": "Type II and III cells as a proportion of the clonal distribution of total RBCs", "setting": "PNH RBCs; five subjects, by day 85", "result": "> 90", "unit": "%"},
      {"measurement": "Serum C3 levels, change", "setting": "C3; all subjects in cohort 4", "result": "increase"},
      {"measurement": "Serum C3 level", "setting": "C3; subject 11, day 29", "result": 415, "unit": "mg/dL"},
      {"measurement": "Serum C3 level", "setting": "C3; subject 11, day 57, after suspension of pegcetacoplan dosing", "result": 107, "unit": "mg/dL"},
      {"measurement": "AH50 levels", "setting": "alternative pathway; after eculizumab discontinuation", "result": "increased following eculizumab discontinuation"},
      {"measurement": "Subjects with AH50 levels within the 77-159 U/mL reference range", "setting": "alternative pathway; last evaluation time point, four subjects who completed the study", "result": "two of the four"},
      {"measurement": "Time of peak serum concentration", "setting": "[2]", "result": "a week after dosing"},
      {"measurement": "Subjects with hemoglobin levels within reference range 11.1-15.9 g/dL", "setting": "subjects with PNH [3]; after 2 years of treatment, four remaining subjects", "result": "three of the four"},
      {"measurement": "Reticulocyte count, change during the study", "setting": "subjects with PNH [3]; cohort 4", "result": "reductions were observed in all subjects"},
      {"measurement": "Total bilirubin levels, change during the study", "setting": "subjects with PNH [3]; cohort 4", "result": "Decreases in total bilirubin levels were observed in all subjects"},
      {"measurement": "Hemoglobin levels", "setting": "subjects with PNH [3]; cohort 4, all six subjects", "result": "increased in all subjects by day 29"},
      {"measurement": "LDH levels during treatment", "setting": "subjects with PNH [3]; cohort 4, with some fluctuations", "result": "remained stable"},
      {"measurement": "LDH level", "setting": "subjects with PNH [3]; [4]", "result": 1571, "unit": "U/L"},
      {"measurement": "Total bilirubin level", "setting": "subjects with PNH [3]; [4]", "result": 2.3, "unit": "mg/dL"}
    ]}
  ]
}
